Source: PubChem (several laboratories)
Pf gamet viab: P. falciparum stage V gametocyte viability inhibition; P. falciparum stage V gametocytes, ATP luminescence, 24 h; inhibition, % at 10.9 µM; 150,000 tested, 0.065% active; AID 743093;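 active = inhibition above the mean plus 3 SD of compounds within the control limits, set per campaign, cut at about 38% in these data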;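 also: 0% = DMSO wells and 100% = medium only without gametocytes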
Hsp70 activator: transcriptional activators of Hsp70; HeLa Hsp70 promoter luciferase reporter, luminescence; scaled: vehicle 0, proteasome-inhibitor control 100%; activation, % at 10 µM; 200,000 tested, 0.04% active; AID 1203;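 active = activation above the mean across all tested compounds plus 3 SD, cutoff set per campaign, cut at about 5.5% in these data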;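 also: 100% = MG132 at 30 µM as the positive control and 0% = DMSO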
Wee1 degr inh: inhibitors of human Wee1 degradation; P30291; HeLa Luc-Wee1K328M stability, luciferase luminescence; 100% = proteasome inhibitor MG132 effect; AID 1321; reporter increase, % at 5 µM; 220,000 tested, 1.2% active;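 active = activation above the mean of all tested compounds plus 3 SD, set per screening run, cut at about 8.8% in these data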;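 also: cells exposed to compound for 20 h before luminescence read; 0% = DMSO alone and 100% = MG132 at 30 µM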
m-calpain inh: calpain II (pig) inhibition; purified calpain II, fluorogenic peptide substrate, 30 min; 220,000 tested, 0.37% active; inhibition, % at 16 µM;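 active = inhibition above about 50%, limit read from the data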
Mdm2 ligase inh: inhibitors of human Mdm2 E3 ubiquitin ligase. Q00987. cell-based MDM2 ubiquitination luciferase reporter, 2 h; 0 = plate control, 100 = twice control, blank-subtracted. signal enhancement, % at 5 µM. 210,000 tested, 0.11% active;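 active = signal enhancement of 30% or more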;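 also: luminescence tracks abundance of the self-degrading MDM2-luciferase fusion protein; higher signal means inhibition of MDM2 E3 ligase activity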
Target sequence (Q00987 whole entry, looked up, the tested form may be a part): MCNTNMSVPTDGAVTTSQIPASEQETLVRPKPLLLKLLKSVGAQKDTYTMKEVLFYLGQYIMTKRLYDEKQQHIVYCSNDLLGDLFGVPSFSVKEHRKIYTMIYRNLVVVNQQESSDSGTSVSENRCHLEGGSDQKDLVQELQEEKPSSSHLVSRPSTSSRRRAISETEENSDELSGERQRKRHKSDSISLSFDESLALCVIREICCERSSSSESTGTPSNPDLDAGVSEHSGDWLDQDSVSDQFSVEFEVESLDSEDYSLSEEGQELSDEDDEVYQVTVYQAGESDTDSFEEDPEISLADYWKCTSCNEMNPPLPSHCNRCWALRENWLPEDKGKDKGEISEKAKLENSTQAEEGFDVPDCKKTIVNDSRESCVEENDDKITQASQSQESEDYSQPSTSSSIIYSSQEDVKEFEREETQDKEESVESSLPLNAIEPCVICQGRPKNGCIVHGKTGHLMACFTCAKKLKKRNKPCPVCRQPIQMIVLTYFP
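Timing – 2 h compound exposure at 37 °C · Assay system – mammalian cells stably expressing self-ubiquitinating, self-degrading MDM2 E3–luciferase fusion · Amount – 2000 cells seeded into each well · Measure – % luminescence enhancement versus blank-corrected plate control mean · Measured by – SteadyLite luminescence, 15 min reagent step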
* hit, by the source's call. An excerpt weighted towards active compounds, which were near 1.5% of everything screened.

For O=C(Nc1nc2ccc(S(=O)(=O)N3CCCC3)cc2s1)C1CCCCC1 the results were Pf gamet viab 0, Hsp70 activator 0, Wee1 degr inh 11*, m-calpain inh -25 and Mdm2 ligase inh 1.
O=C(/C=C/c1ccccc1)N1CCN(CCN2C(=O)c3cccc4cccc(c34)C2=O)CC1 was read as Pf gamet viab -8, Hsp70 activator 0, Wee1 degr inh 9.8*, m-calpain inh -3 and Mdm2 ligase inh 3.
`Cc1ccccc1OCCCCc1c(C)n[nH]c1C` gave Hsp70 activator 0, Wee1 degr inh 10*, m-calpain inh -7 and Mdm2 ligase inh -24.
O=C1[C@H](Cc2ccccc2)NCC=CC[C@H](c2ccco2)N1Cc1ccccc1 was read as Pf gamet viab 23.
For FC(F)(F)c1cccc(N2CCN(C3CC4CCC3C4)CC2)c1 (stereo not given) the results were Pf gamet viab -11.
For Cc1noc(/C=C/c2cccs2)c1S(=O)(=O)N1CCC(C(=O)NCCCN2CCCC(C)C2)CC1 (stereo not given) the results were Pf gamet viab 5, Hsp70 activator 0, Wee1 degr inh 9.2* and m-calpain inh -14.
`CN(C)c1ccc(N=Nc2nc3ccccc3n2C)cc1` gave Pf gamet viab 49*, Wee1 degr inh 1 and m-calpain inh 22.
O=C(Oc1nsnc1N1CCOCC1)N1CCCC1 was read as Pf gamet viab -33, Hsp70 activator -1 and Wee1 degr inh 0.
For C=CCNC(=O)C1CCC(=O)N1S(=O)(=O)c1ccc(C)cc1 (stereo not given) the results were Pf gamet viab 10.
`CC(C)c1ccccc1NC(=S)NN(Cc1ccccc1)c1ccccc1` gave Pf gamet viab -32, Hsp70 activator -1, Wee1 degr inh -1, m-calpain inh 50* and Mdm2 ligase inh -10.
Screening Cc1[nH]c2ccccc2c1C(=O)CSC(=S)N(C)C returned Pf gamet viab -9, Hsp70 activator 0, Wee1 degr inh 9.1*, m-calpain inh -1 and Mdm2 ligase inh 0.
`c1ccc(NC2=NCCN2CC2CCCCCC2)cc1` gave Pf gamet viab 11.
Screening COc1ccccc1Nc1nc(N)nc(CCl)n1 returned Pf gamet viab -19, Wee1 degr inh -1, m-calpain inh 13 and Mdm2 ligase inh -10.
`CN1CCN(c2nc3nonc3nc2N2CCN(C)CC2)CC1` gave Hsp70 activator 0, Wee1 degr inh -3, m-calpain inh -4 and Mdm2 ligase inh -1.
Cn1c(CCN2CCOCC2)nc2cc(NC(=O)COc3ccccc3)ccc21 was read as Pf gamet viab 3, Hsp70 activator 0, Wee1 degr inh 9.1*, m-calpain inh -11 and Mdm2 ligase inh -9.
For COc1ccc(NC(=O)c2ccc(=O)oc2)cc1 the results were Hsp70 activator 0, Wee1 degr inh 2, m-calpain inh 52* and Mdm2 ligase inh -9.
Cc1ccc(N(C(=O)Nc2ccccc2)C2=NCC(C)S2)cc1 (stereo not given) was read as Pf gamet viab 0, Hsp70 activator 0, Wee1 degr inh -1, m-calpain inh 18 and Mdm2 ligase inh -1.
For COc1cc(O)ccc1C(=O)CCc1ccc(O)cc1 the results were Pf gamet viab -10.
Screening CNC(=O)NC(=O)COC(=O)c1ccccc1OCc1ccccc1 returned Pf gamet viab 4, Hsp70 activator 0, Wee1 degr inh -3, m-calpain inh -17 and Mdm2 ligase inh -4.
Screening CC1CCN(S(=O)(=O)c2ccc(NC(=O)CSc3nnnn3C)cc2)CC1 returned Pf gamet viab -19, Hsp70 activator 0, Wee1 degr inh -2, m-calpain inh 59* and Mdm2 ligase inh 5.
CCc1ccccc1N/C(=N\S(=O)(=O)c1ccccc1)C(F)(F)F was read as Pf gamet viab -5, Hsp70 activator -1, Wee1 degr inh 10*, m-calpain inh 23 and Mdm2 ligase inh -4.
For CC(C)NC(=O)c1cc2c(s1)CCCC2 the results were Pf gamet viab 6, Hsp70 activator -1, Wee1 degr inh 8.9*, m-calpain inh 20 and Mdm2 ligase inh -3.
